Calls of active or inactive are those of the source. The calls are words filed in the database; no cut-off is given here.
What was measured:
MCF7 [1] = test: Induction of apoptosis in human MCF7 cells assessed as late apoptotic cells at 3 uM after 24 hrs using annexin V/PI staining by flow cytometry (reference value: 6.46 %); format: functional
Procedure, shortened: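 MCF-7 cells were exposed to vehicle or the indicated compound concentrations for 24 h. Phosphatidylserine exposure was then measured by flow cytometry after staining with FITC-labelled Annexin V and propidium iodide. Apoptotic cell fractions were read from dot plots relative to vehicle.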

MDA-MB-231 [2] = test: Cell cycle arrest in human MDA-MB-231 cells assessed as accumulation at G2 phase at 1 uM after 24 hrs using propidium iodide staining by flow cytometry (reference value: 18.75 %); format: functional
MCF7 [3] = test: Cell cycle arrest in human MCF7 cells assessed as accumulation at G1 phase at 5 uM after 24 hrs using propidium iodide staining by flow cytometry (reference value: 67.73 %); format: functional
MCF7 [4] = test: Cell cycle arrest in human MCF7 cells assessed as decrease in E2F mRNA level at 1 to 5 uM after 12 hrs by QRT-PCR method; format: functional, cell-based
MCF7 [5] = test: Cell cycle arrest in human MCF7 cells assessed as apoptosis at 1 uM after 24 hrs using propidium iodide staining by flow cytometry (reference value: 0.06 %); format: functional
MDA-MB-231 [6] = test: Cell cycle arrest in human MDA-MB-231 cells assessed as accumulation at G1 phase at 3 uM after 24 hrs using propidium iodide staining by flow cytometry (reference value: 52.67 %); format: functional
MCF7 [7] = test: Induction of apoptosis in human MCF7 cells assessed as caspase-3 cleavage at 5 uM after 3 hrs by immunoblotting method; format: functional, cell-based
Vero = test: Cytotoxicity against african green monkey Vero cells after 24 hrs by MTT assay; format: cell-based; conditions: chlorocebus sabaeus
Procedure, shortened: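 Vero, HEK-293 and primary rat calvarial osteoblasts were given vehicle or a range of concentrations for 24 h. Cell death was expressed as % relative to vehicle.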

MCF7 [8] = test: Cell cycle arrest in human MCF7 cells assessed as accumulation at S phase at 1 uM after 24 hrs using propidium iodide staining by flow cytometry (reference value: 24.81 %); format: functional
MCF7 [9] = test: Cell cycle arrest in human MCF7 cells assessed as accumulation at S phase at 5 uM after 24 hrs using propidium iodide staining by flow cytometry (reference value: 24.81 %); format: functional
MCF7 [10] = test: Antitumor activity against human MCF7 cells xenografted in athymic nude mouse assessed as reduction in tumor volume at 16 mg/kg/day, po for 21 days measured after 21 days relative to control; format: functional; set-up: scale not given: the % may be the effect or the level left
MCF7 [11] = test: Cell cycle arrest in human MCF7 cells assessed as increase in p21 protein level at 5 uM after 12 to 24 hrs by immunoblotting method; format: functional, cell-based
MCF7 [12] = test: Cell cycle arrest in human MCF7 cells assessed as decrease in cyclin D1 protein level at 5 uM after 12 to 24 hrs by immunoblotting method; format: functional, cell-based
MCF7 [13] = test: Induction of apoptosis in human MCF7 cells assessed as PARP cleavage after 6 to 24 hrs by densitometry; format: functional, cell-based
Procedure, shortened: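 Lysates from treated MCF-7 cells were immunoblotted for PARP, and cleaved PARP was quantified by densitometry. Data are mean ± SEM of three independent experiments.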

MDA-MB-231 [14] = test: Antiproliferative activity against human MDA-MB-231 cells after 24 hrs by MTT assay; format: functional, cell-based; conditions: MDA-MB-231, 24 h
Procedure, shortened: (§1)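 MCF-7 (ER+ve) and MDA-MB-231 (ER-ve) breast cancer cells were exposed to compound or vehicle. Viability was read by MTT and expressed as % cell death versus vehicle, with 4-hydroxytamoxifen as positive control. IC50 came from three independent experiments, each in triplicate.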

MCF7 [15] = test: Antiproliferative activity against human MCF7 cells after 48 hrs by MTT assay; format: functional, cell-based; conditions: MCF7, 48 h; procedure, shortened: as §1
MDA-MB-231 [16] = test: Cell cycle arrest in human MDA-MB-231 cells assessed as accumulation at G2 phase at 5 uM after 24 hrs using propidium iodide staining by flow cytometry (reference value: 18.75 %); format: functional
MCF7 [17] = test: Induction of apoptosis in human MCF7 cells assessed as early apoptotic cells at 3 uM after 24 hrs using annexin V/PI staining by flow cytometry (reference value: 3.19 %); format: functional
MDA-MB-231 [18] = test: Cell cycle arrest in human MDA-MB-231 cells assessed as apoptosis at 3 uM after 24 hrs using propidium iodide staining by flow cytometry (reference value: 0.10 %); format: functional
MCF7 [19] = test: Induction of apoptosis in human MCF7 cells assessed as caspase-9 cleavage at 5 uM after 6 hrs by immunoblotting method; format: functional, cell-based
MCF7 [20] = test: Cell cycle arrest in human MCF7 cells assessed as increase in p21 mRNA level at 1 to 5 uM after 12 hrs by QRT-PCR method; format: functional, cell-based
MDA-MB-231 [21] = test: Cell cycle arrest in human MDA-MB-231 cells assessed as apoptosis at 5 uM after 24 hrs using propidium iodide staining by flow cytometry (reference value: 0.10 %); format: functional
MCF7 [22] = test: Induction of apoptosis in human MCF7 cells assessed as DNA fragmentation after 24 hrs by ELISA; format: functional, cell-based
Procedure, shortened: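 MCF-7 cells were treated with compound, with 4-OHT alongside. DNA fragmentation was quantified after 24 h and expressed relative to a positive control set at 100%. Data are mean ± SEM of three independent experiments.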

MCF7 [23] = test: Antiproliferative activity against human MCF7 cells after 24 hrs by MTT assay; format: functional, cell-based; conditions: MCF7, 24 h; procedure, shortened: as §1
MCF7 [24] = test: Induction of apoptosis in human MCF7 cells assessed as early apoptotic cells at 1 uM after 24 hrs using annexin V/PI staining by flow cytometry (reference value: 3.19 %); format: functional
MCF7 [25] = test: Cell cycle arrest in human MCF7 cells assessed as accumulation at G1 phase at 1 uM after 24 hrs using propidium iodide staining by flow cytometry (reference value: 67.73 %); format: functional
MCF7 [26] = test: Cell cycle arrest in human MCF7 cells assessed as accumulation at G2 phase at 5 uM after 24 hrs using propidium iodide staining by flow cytometry (reference value: 7.46 %); format: functional

**Q.** Which Activity (MCF7 [1]) does the source give for `Cc1ccc(S(=O)(=O)N2Cc3ccccc3OC[C@@H]2Cc2ccc(OCCN3CCCCCC3)cc2)cc1.Cl` here?
**A.** 25.59%

**Q.** And the Activity (MDA-MB-231 [2])?
**A.** 7.46%

**Q.** What about the Activity (MCF7 [3]) of the same compound?
**A.** 86.22%

**Q.** What about the Activity (MCF7 [4]) of the same compound?
**A.** Active

**Q.** And the Activity (MCF7 [5])?
**A.** 2.59%

**Q.** And the Activity (MDA-MB-231 [6])?
**A.** 73.31%

**Q.** What about the Activity (MCF7 [7]) of the same compound?
**A.** Active

**Q.** What about the Activity (Vero) of the same compound?
**A.** Non-toxic

**Q.** What about the Activity (MCF7 [8]) of the same compound?
**A.** 18.93%

**Q.** And the Activity (MCF7 [9])?
**A.** 7.34%

**Q.** And the Activity (MCF7 [10])?
**A.** 50%

**Q.** What about the Activity (MCF7 [11]) of the same compound?
**A.** Active

**Q.** What about the Activity (MCF7 [12]) of the same compound?
**A.** Active

**Q.** And the Activity (MCF7 [13])?
**A.** Dose-dependent effect

**Q.** And the IC50 (MDA-MB-231 [14])?
**A.** 7.2 µM

**Q.** What about the IC50 (MCF7 [15]) of the same compound?
**A.** 3.55 µM

**Q.** What about the Activity (MDA-MB-231 [16]) of the same compound?
**A.** 6.48%

**Q.** And the Activity (MCF7 [17])?
**A.** 20.74%

**Q.** What about the Activity (MDA-MB-231 [18]) of the same compound?
**A.** 3.61%

**Q.** What about the Activity (MCF7 [19]) of the same compound?
**A.** Active

**Q.** What about the Activity (MCF7 [20]) of the same compound?
**A.** Active

**Q.** And the Activity (MDA-MB-231 [21])?
**A.** 1.47%

**Q.** What about the Activity (MCF7 [22]) of the same compound?
**A.** Dose-dependent effect

**Q.** What about the IC50 (MCF7 [23]) of the same compound?
**A.** 6.78 µM

**Q.** And the Activity (MCF7 [24])?
**A.** 15.13%

**Q.** What about the Activity (MCF7 [25]) of the same compound?
**A.** 74.1%

**Q.** What about the Activity (MCF7 [26]) of the same compound?
**A.** 6.44%

Reference: ChEMBL document CHEMBL3091313, “Amino acids derived benzoxazepines: design, synthesis and antitumor activity” (Bioorg Med Chem Lett, 2013)
